Screens (PubChem)
procasp7 counter: procaspase-7 activators, primary screen, counter-screen for procaspase-3 activator project, biochemical, absorbance, HTS, human; recombinant procaspase-7, Ac-DEVD-pNA absorbance 405 nm; D23A/D198A/D206A triple mutant, cannot self-cleave; scale: DMSO 0, 5 µM enzyme 100; activation, % at 8.5 µM; 330,000 compounds, 0.093% hits;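 active = percent activation above the screen-wide mean plus 3 SD, cut at about 25% in these data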
Target sequence (P55210 whole entry D23A/D198A/D206A): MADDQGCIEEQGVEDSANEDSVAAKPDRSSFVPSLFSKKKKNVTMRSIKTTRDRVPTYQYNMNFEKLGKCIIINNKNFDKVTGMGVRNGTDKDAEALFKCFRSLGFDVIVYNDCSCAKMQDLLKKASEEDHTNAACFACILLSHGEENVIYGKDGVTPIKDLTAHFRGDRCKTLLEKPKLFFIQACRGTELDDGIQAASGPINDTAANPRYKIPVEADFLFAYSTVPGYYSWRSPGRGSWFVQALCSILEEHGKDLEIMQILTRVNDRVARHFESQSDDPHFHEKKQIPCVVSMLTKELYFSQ
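Test system: Procaspase-7 triple mutant (PC-7 D3A). Also added: Ac-DEVD-pNA substrate, 400 µM as added. Schedule: 1 h enzyme–compound preincubation and 2 h substrate reaction, both 25 °C. Signal: p-Nitroaniline absorbance at 405 nm, read at 0 and 120 min. Control set: low DMSO alone, high DMSO plus 5 µM PC-7.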
CHT PAM: CHT positive allosteric modulators, primary screen, cell-based, membrane potential dye, choline EC20. B-score at 10 µM. 310,000 compounds, 0.49% hits. CHT-expressing cells; active compounds read high; LV-AA mutant CHT in HEK293 cells;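 active = initial fluorescence not abnormally high and integrated response B-score, plate-corrected, over 3 SD above library mean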
CHT inh: inhibitors of human choline transporter CHT; High affinity choline transporter 1 (Homo sapiens), Q9GZV3; CHT-expressing cells, membrane potential dye, choline response; active compounds read low; B-score at 10 µM; 310,000 compounds, 0.86% hits; AID 488975, 2010;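 active = B-score over 3 SD under the library average, and starting fluorescence ratio not unusually high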;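 also: choline stimulus applied at its EC90 after an EC20 pre-addition; B-score computed on integrated fluorescence ratio after choline addition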
proCasp3 act: activators of human procaspase-3 D3A mutant, primary screen, biochemical, absorbance, PC-3 D3A mutant, single concentration; 330,000 compounds, 0.11% hits; recombinant procaspase-3 D3A, Ac-DEVD-pNA absorbance 405 nm; Caspase-3 (Homo sapiens), P42574; activation, % at 8.5 µM;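 active = activation above the mean of all tested compounds plus 3 SD, cut at about 21% in these data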;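 also: 0% = DMSO alone and 100% = DMSO wells spiked with extra 5 µM PC-3 D3A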
Target sequence (P42574 whole entry D9A/D28A/D175A): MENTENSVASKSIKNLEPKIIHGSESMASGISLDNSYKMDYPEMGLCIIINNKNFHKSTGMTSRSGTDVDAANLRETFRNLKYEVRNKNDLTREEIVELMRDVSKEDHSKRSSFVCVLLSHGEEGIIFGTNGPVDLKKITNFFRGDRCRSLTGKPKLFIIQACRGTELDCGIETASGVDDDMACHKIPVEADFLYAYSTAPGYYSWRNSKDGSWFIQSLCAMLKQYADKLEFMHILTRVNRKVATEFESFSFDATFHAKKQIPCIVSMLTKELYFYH
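Assay system: Autoprocessing-dead procaspase-3 D3A mutant enzyme; also added: Ac-DEVD-pNA; doses: one concentration, 8.5 µM nominal, 0.8% DMSO; times: 1 h compound preincubation, 2 h substrate hydrolysis at 25 °C; technique: 405 nm absorbance of p-nitroaniline, reads at 0 and 120 min; measure: % activation between DMSO and enzyme-spiked controls; repeats: single replicate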
CHT block conf: CHT inhibitors, confirmation, cell-based, membrane potential dye, duplicate | shares compounds with CHT inh | CHT-expressing cells, choline membrane potential dye; LV-to-AA substituted CHT, HEK293 cells | CHT activity remaining % of control (active compounds read low), % at 10 µM | 2,400 compounds, 70% hits;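 active = choline transporter activity left, mean of duplicates at 10 µM, below buffer-only control mean minus 3 SD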;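 also: depolarization triggered by choline at its EC90 following an EC20 pre-addition; 0% = hemicholinium-3 full block and 100% = buffer-only control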
HEK293 CHT ctr: membrane potential effects in parental HEK293, counter-screen for CHT inhibitor project, cell-based, membrane potential dye; shares compounds with CHT inh; choline response; active = decrease or increase beyond buffer ±3SD; membrane potential ratio readout (active if shifted either direction beyond buffer ±3SD; no single direction) at 10 µM; 2,400 compounds, 4% hits;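 also: parental cells lack the transporter so any hit is non-specific; ratio is peak minus trough fluorescence over baseline after EC90 choline challenge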
* hit, by the source's call; i = inactive; x = no result given. The list is not random: actives were taken first. Their share in the collection is about 1.3%.

SMILES	procasp7 counter	CHT PAM	CHT inh	proCasp3 act	CHT block conf	HEK293 CHT ctr
CC(C)[C@H](NC(=O)c1ccc([N+](=O)[O-])cc1Cl)C(=O)N1CCN(C/C=C/c2ccccc2)CC1	-7	x	x	6	x	x
CCOC(=O)c1ccccc1NC(=O)COC(=O)CCNS(=O)(=O)c1ccccc1	3	i	i	-6	x	x
NC(=O)NC(Cc1ccccc1)C(=O)NCCCSc1ccccc1 (stereo not given)	12	i	i	-3	x	x
CN(Cc1ccc(N(C)C)cc1)C(=O)c1cc2ccccc2o1	-5	i	i	-6	x	x
Cc1cc(C)c(C)c(OCCN2CC(C)OC(C)C2)c1 (stereo not given)	8	i	i	9	x	x
Cc1nonc1NC(=O)CSc1ccc(-c2ccccc2)nn1	11	i	-8*	-9	23%*	i
Cc1cccn2c(=O)c(C=O)c(N3CCCCCC3)nc12	-4	i	-6.4*	-3	i	i
COc1cc(C(=O)N[C@H](C(=O)OCC(=O)NC2CCCCCC2)C(C)C)cc(OC)c1OC	-1	x	x	6	x	x
COc1ccccc1N(CC(=O)NC(C)(C)C)C(=O)CCC(=O)Nc1nccs1	2	i	i	8	x	x
NC(=O)CC[C@H](NC(=O)c1ccc(F)cc1)C(=O)OCC(=O)NCc1ccc2c(c1)OCO2	14	x	x	1	x	x
CC1CCCCC1NC(=O)c1cccc(S(=O)(=O)N2CCN(C)CC2)c1 (stereo not given)	7	i	-12*	4	2.1%*	i
CCN(C(=O)c1ccc2c(c1)OCO2)C12CC3CC(CC(C3)C1)C2	8	x	x	-8	x	x
O=C(CSc1cccc(C(F)(F)F)c1)Nc1ccc(N2CCOCC2)cc1	0	x	x	5	x	x
C[C@H]1COc2c(C3(N)CC3)c(F)cc3c(=O)c(C(=O)O)cn1c23	-3	i	i	7	x	x
CCOC(=O)c1sc(=S)n(-c2ccccc2)c1N(C(C)=O)C(C)=O	0	i	-6.2*	-7	65%*	i
CCN1CCN(c2nc3ccccc3n3cnnc23)CC1	3	i	i	-7	x	x
CCOc1ccc(OCc2ccc(C(=O)N3CCCC3)o2)cc1	3	i	-8.1*	-8	42%*	i
Nn1c(-c2ccccc2)nc2cc(Cl)ccc2c1=O	-1	i	-7.2*	8	i	i
C=CCN(CC=C)C(=O)c1ccc(OC2CCN(C(C)=O)CC2)c(OC)c1	10	i	i	7	x	x
O=C(CSc1nc2ccccc2c(=O)n1C1CC1)NCc1ccccc1	-5	i	-5.1*	-1	67%*	i
O=C(NNC(=S)Nc1cccc(C(F)(F)F)c1)c1cccc(Cl)c1	-7	i	i	-1	x	x
COC(=O)c1ccc(Cn2c(CN3CCOCC3)nc3ccccc3c2=O)o1	2	i	-5.2*	-10	i	i
CCCCCCn1c(CN2CCN(C(=O)c3ccco3)CC2)nc2c1c(=O)n(C)c(=O)n2C	-3	i	i	2	x	x
N#CC(C#N)=C(Nc1ccc(F)cc1)SCc1cccc(F)c1	6	i	-5.8*	-6	65%*	i
Cc1ccc2c(c1)N(C(=O)CCC(=O)NCCCN1CC(C)CC(C)C1)CCO2 (stereo not given)	-8	i	i	1	x	x
SMILES	procasp7 counter	CHT PAM	CHT inh	proCasp3 act	CHT block conf	HEK293 CHT ctr
Cc1nccn1CC1CCc2c(c3ccccc3n2C)C1=O (stereo not given)	-3	i	-6.7*	-4	7.4%*	i
Cc1cc(OCC(=O)N(Cc2ccco2)c2c(N)n(Cc3ccccc3)c(=O)[nH]c2=O)ccc1Cl	-9	x	x	5	x	x
CCOC(=O)N1CCN(C(=O)c2ccc(N(Cc3ccc(C)cc3)S(C)(=O)=O)cc2)CC1	15	i	i	3	x	x
CC1(C)CC(=O)/C(=C(\O)CCCN2C(=O)c3ccccc3C2=O)C(=NCC(=O)O)C1	-2	i	-5.4*	0	i	i
CC(Oc1ccccc1Cl)C(=O)Nc1ccc(S(=O)(=O)Nc2nccs2)cc1 (stereo not given)	4	i	-7.7*	-6	65%*	i
CCN(CCNC(=O)CN1CCN(Cc2ccc(Cl)cc2)C1=O)c1ccccc1	-11	i	-6.2*	-11	66%*	i
Cc1ccc(S(=O)(=O)N2[C@@H](c3ccc(F)cc3)C(C(=O)O)=CC[C@H]2c2ccc(C(C)C)cc2)cc1	3	i	-6.3*	-6	65%*	i
CCCS(=O)(=O)N1CCN(Cc2ccco2)CC1	5	i	-6.7*	-7	i	i
CN(C(=O)c1cccc(NC(=O)C2CCN(C(=O)OC(C)(C)C)CC2)c1)C1CCCCC1	22	x	x	4	x	x
Cc1[nH]n(-c2ccccc2)c(=O)c1C(c1cccc([N+](=O)[O-])c1O)c1c(C)[nH]n(-c2ccccc2)c1=O	-22	i	-7.2*	1	-6.2%*	i
CCCCCN(C(=O)CCC(=O)OCc1ccc(Cl)cc1Cl)c1c(N)n(CCCC)c(=O)[nH]c1=O	-13	i	i	11	x	x
Cc1ccc(S(=O)(=O)NC(=O)COc2cc(C)ccc2C(C)C)cc1	-7	i	-5.9*	-2	50%*	i
O=C(NC1CCCCCCC1)NC1CCCCC1	-5	i	-5.7*	-1	i	i
O=[N+]([O-])c1cc(-c2ncccn2)c([N+](=O)[O-])s1	-30	i	-6.3*	-16	48%*	i
Cc1ccc(C)c(S(=O)(=O)C(C#N)c2nc3ccccc3nc2N2CC(C)OC(C)C2)c1 (stereo not given)	10	i	-8.1*	-6	41%*	i
N=C1CCCN1CC(=O)c1ccc(Br)cc1	5	i	-19*	6	1.5%*	i
